Series [1] in a line: Binding affinity to synthetic self-complementary DNA 12-mer duplex assessed as change in melting temperature at 4 mol equiv in presence of 100 mM KCl buffer by circular dichroism spectroscopic analysis. The method in brief: (§1)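 CD melting, 20-100 °C at 1 °C/min, signal at 264 (parallel), 290 (antiparallel) or 280 nm (duplex). G4 DNA 10 µM or duplex 15 µM, folded by heating at 90 °C 5 min and slow cooling, in 10 mM potassium phosphate (c-kit1, Tel23, Tel26) or lithium phosphate (Tel23-p, ds12) pH 7.0 with 100 mM KCl. Ligand 4 equiv; Tm by curve fit, ΔTm vs DNA alone; duplicate average.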
(In general: Circular dichroism is widely used to follow secondary structure.)

The nature of series [2]: Binding affinity to synthetic telomere 23 parallel G-quadruplex DNA assessed as change in melting temperature at 4 mol equiv in presence of 100 mM KCl buffer by circular dichroism spectroscopic analysis. The method in brief:
as §1

A short description of series [3]: Induction of parallel G-quadruplex formation in synthetic unfolded c-KIT1 DNA assessed as increase in molar ellipticity after 10 mins by in absence of metal cation circular dichroism titration method. The method in brief:
(§2)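 CD titration without metal ions: unfolded oligonucleotide 12-15 µM in 50 mM Tris; ligand added in 0.5 equiv steps, spectrum recorded 10 min after each addition at 20 °C, 230-360 nm, 3 scans averaged.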

Series [4] is described as follows: Effect on synthetic c-KIT2 G-quadruplex DNA topology at 4 mol equiv by circular dichroism spectroscopic analysis. The method in brief: (§3)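 CD spectra at 20 °C, 230-360 nm, 3 scans averaged, baseline subtracted; 10 µM G4 or 15 µM duplex in potassium- or lithium-phosphate pH 7.0 buffers with 100 mM KCl (c-kit2, c-myc: 5 mM potassium phosphate, 20 mM KCl); ligand 4 molar equiv added to folded DNA from 6 mM DMSO stock.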

A short description of series [5]: Binding affinity to synthetic telomere 26 G-quadruplex DNA assessed as change in melting temperature at 4 mol equiv in presence of 100 mM KCl buffer by circular dichroism spectroscopic analysis. The method in brief: as §1
A short description of series [6]: Effect on preformed synthetic c-MYC parallel G-quadruplex DNA topology in tris buffer after 10 mins by circular dichroism titration method.
A short description of series [7]: Effect on synthetic c-MYC G-quadruplex DNA topology at 4 mol equiv by circular dichroism spectroscopic analysis. The method in brief:
as §3

The nature of series [8]: Effect on synthetic telomere 26 G-quadruplex DNA topology at 4 mol equiv by circular dichroism spectroscopic analysis. An outline of the steps:
as §3

Series [9] is described as follows: Binding affinity to 5'-FAM/3'-TAMRA labeled c-MYC G-quadruplex DNA (unknown origin) assessed as change in melting temperature at 4:1 ligand:DNA ratio in presence of 20 mM KCl buffer by FRET assay. An outline of the steps: (§4)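 FRET melting of FAM/TAMRA-labelled G4 oligos (400 nM, annealed 85 °C 10 min) with ligand at 4 equiv, same buffers as CD (20 mM KCl for c-kit2 and c-myc; 100 mM KCl for telomeric parallel form, annealed at high concentration). Excitation 450-495 nm, emission 515-545 nm, read every 0.5 °C over 30-100 °C; ΔTm by curve fit; duplicate runs averaged.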

A short description of series [10]: Binding affinity to synthetic c-MYC G-quadruplex DNA assessed as change in melting temperature at 4 mol equiv in presence of 20 mM KCl buffer by circular dichroism spectroscopic analysis.
Series [11] in a line: Binding affinity to synthetic c-KIT2 G-quadruplex DNA assessed as change in melting temperature at 4 mol equiv in presence of 20 mM KCl buffer by circular dichroism spectroscopic analysis. An outline of the steps:
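CD melting as for other targets (20-100 °C, 1 °C/min, 10 µM folded G4, ligand 4 equiv), but in 5 mM potassium phosphate with 20 mM KCl; c-kit2 read at 264 nm as parallel G4. ΔTm from fitted Tm, duplicate average.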

Series [12] is described as follows: Effect on synthetic c-KIT1 G-quadruplex DNA topology at 4 mol equiv by circular dichroism spectroscopic analysis. The method in brief:
as §3

Series [13] is described as follows: Binding affinity to synthetic telomere 23 G-quadruplex DNA assessed as change in melting temperature at 4 mol equiv in presence of 100 mM KCl buffer by circular dichroism spectroscopic analysis. The method in brief: as §1
Series [14] is described as follows: Effect on synthetic self-complementary DNA 12-mer duplex topology at 4 mol equiv in presence of K+ ions by circular dichroism spectroscopic analysis. An outline of the steps: as §3
The species entered for series [15] is Homo sapiens. The experiment in a line: Binding affinity to human 5'-FAM/3'-TAMRA labeled telomere 21 G-quadruplex DNA assessed as increase in melting temperature by FRET assay. The method in brief: (§5)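 FRET melting screen in 60 mM potassium cacodylate pH 7.4, labelled probe 400 nM annealed at 85 °C for 10 min; ligands at various concentrations up to 20 µM, diluted from 10 mM DMSO stock via 10 mM HCl. Excitation 450-495 nm, emission 515-545 nm, 30-100 °C in 0.5 °C steps with 30 s hold; ΔTm by curve fitting, triplicate.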

A short description of series [16]: Binding affinity to synthetic c-KIT2 G-quadruplex DNA assessed as increase in thermal stability in presence of 20 mM KCl buffer by circular dichroism spectroscopic analysis. An outline of the steps: (§6)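 CD melting in 5 mM potassium phosphate, 20 mM KCl, 10 µM folded G4, heated 20-100 °C at 1 °C/min; ligand:DNA ratios 1:1, 2:1 and 4:1 compared; Tm from curve fit.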

Series [17] is described as follows: Binding affinity to synthetic c-KIT1 G-quadruplex DNA assessed as change in melting temperature at 4 mol equiv in presence of 100 mM KCl buffer by circular dichroism spectroscopic analysis. The method in brief: as §1
A short description of series [18]: Binding affinity to 5'-FAM/3'-TAMRA labeled c-KIT2 G-quadruplex DNA (unknown origin) assessed as change in melting temperature at 4:1 ligand:DNA ratio in presence of 20 mM KCl buffer by FRET assay. The method in brief:
as §4

Series [19] in a line: Induction of parallel G-quadruplex formation in synthetic unfolded c-KIT2 DNA assessed as increase in molar ellipticity after 10 mins in absence of metal cation by circular dichroism titration method. The method in brief:
as §2

Series [20] can be described thus: Binding affinity to human 5'-FAM/3'-TAMRA labeled telomere 21 parallel G-quadruplex DNA (unknown origin) assessed as change in melting temperature at 4:1 ligand:DNA ratio in presence of 100 mM KCl buffer by FRET assay. An outline of the steps:
as §4

The nature of series [21]: Induction of G-quadruplex formation in synthetic unfolded telomere 23 DNA assessed as increase in molar ellipticity after 10 mins in absence of metal cation by circular dichroism titration method. An outline of the steps: as §2
Series [22] can be described thus: Effect on synthetic telomere 23 G-quadruplex DNA topology at 4 mol equiv by circular dichroism spectroscopic analysis. The method in brief: as §3
A short description of series [23]: Effect on synthetic telomere 23 parallel G-quadruplex DNA topology at 4 mol equiv by circular dichroism spectroscopic analysis. The method in brief: as §3
Series [24] relates to U2OS. The experiment in a line: Stabilization of nuclear G-quadruplex DNA in human U2OS cells at 2 to 10 uM after 24 hrs by DAPI staining based immunofluorescence assay. Type of series: cell-based. An outline of the steps: (§7)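 U2OS seeded at 100000 cells/ml, treated 24 h after seeding for 24 h; fixed methanol:acetic acid 3:1, 0.1% Triton X-100, 2% milk block. Stained with in-house His-purified BG4, anti-FLAG, Alexa 488 anti-rabbit; nuclei DAPI. Per-cell signal as corrected total cell fluorescence; Student's t test.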

The test system of series [25] is U2OS. The experiment in a line: Cytotoxicity against human U2OS cells assessed as cell killing after 1 hr by MTT assay. Type of series: functional, cell-based. The method in brief:
(§8)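 U2OS and HCT116 in DMEM with 10% FBS, 1% L-glutamine, seeded at 40000 cells/ml; 24 h later exposed for 1 h or 24 h, then drug-free medium 1-2 days. MTT 1 h at 37 °C, DMSO solubilisation, absorbance 595 nm. IC50 by linear regression; two independent experiments in triplicate, mean ± SE.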
Background: Tetrazolium assays rely on reduction of a dye to a coloured formazan, in cell work by metabolically active cells.

The nature of series [26]: Cytotoxicity against human HCT116 cells assessed as cell killing after 1 hr by MTT assay. Type of series: functional, cell-based. The conditions noted are these: HCT-116, 1 h. The method in brief:
as §8

The nature of series [27]: Cytotoxicity against human HCT116 cells assessed as cell killing after 24 hrs by MTT assay. Type of series: functional, cell-based. The conditions noted are these: HCT-116, 24 h. An outline of the steps: as §8
Series [28] concerns U2OS. The experiment in a line: Cytotoxicity against human U2OS cells assessed as cell killing after 24 hrs by MTT assay. Type of series: functional, cell-based. An outline of the steps: as §8
Series [29] has as its system U2OS. The experiment in a line: Stabilization of nuclear G-quadruplex DNA in human U2OS cells at 10 uM after 24 hrs by DAPI staining based immunofluorescence assay. Type of series: cell-based. An outline of the steps:
as §7

Series [30] is described as follows: Binding affinity to synthetic c-MYC G-quadruplex DNA assessed as increase in thermal stability in presence of 20 mM KCl buffer by circular dichroism spectroscopic analysis. The method in brief: as §6
Series [31] concerns U2OS. The series is described as follows: Cytotoxicity against human U2OS cells assessed as cell death after 24 hrs by FACS analysis. Type of series: cell-based.
The test system of series [32] is U2OS. The series is described as follows: Cytotoxicity against human U2OS cells assessed as cell death after 24 hrs by microscopic analysis. Type of series: cell-based.
The species named for series [33] is Homo sapiens. The experiment in a line: Binding affinity to human 5'-FAM/3'-TAMRA labeled duplex DNA T-loop assessed as increase in melting temperature by FRET assay. An outline of the steps:
as §5

Active and inactive are the calls of the source. No cut-off for these calls is given here.

Broadly, the ΔTm is the shift of the melting midpoint relative to a reference. Consider `N=C(N)N/N=C/c1c(-c2ccsc2)nc2n1ccc1nc(-c3ccsc3)c(/C=N/NC(=N)N)n12`, for which the ΔTm in series [1] was 3.5 °C; in series [2], above 20 °C; in series [5], -6.5 °C; in series [9], above 20 °C; in [10], above 20 °C; in series [11], above 20 °C. The ΔTm in series [13] was -4.9 °C; in [17], above 15 °C; in series [18], above 20 °C; in [20] it was above 20 °C. The Activity entry in [3] and in series [16] was “Dose-dependent effect” throughout. Moreover, the outcome in [4], in [6], in series [7], in [8], in [12] and in series [14] was inactive. Also, the outcome in series [21], in series [22] and in series [23] was inactive. The outcome in series [15] and in series [19] was Active.
Usually IC50 stands for the point on the concentration scale where inhibition reaches its midpoint. `O=Cc1c(-c2ccccc2)nc2n1ccc1nc(-c3ccccc3)c(C=O)n12`: in series [24], the result was inactive. The IC50 in series [25] amounted to 45.2 µM; in series [26], 16.8 µM; in series [27], 4.06 µM; in series [28], 9.16 µM.
Turning to `N=C(N)N/N=C/c1c(-c2ccccc2)nc2ccn3c(/C=N/N=C(N)N)c(-c4ccccc4)nc3n12`, the ΔTm in series [1] is 0.1 °C; in series [2], above 20 °C; in series [5] it was -4.5 °C; in [10], above 20 °C; in series [11], above 20 °C; in series [13], -10 °C. The ΔTm in series [17] was above 15 °C. Besides, the outcome in series [4], in [7], in series [8], in [12], in [14] and in series [22] was inactive. The result in series [23] was inactive. Further, the outcome in [29] and in series [15] was Active.
Consider `C(=N\NC1=NCCN1)/c1c(-c2ccccc2)nc2n1ccc1nc(-c3ccccc3)c(/C=N/NC3=NCCN3)n12`, for which the ΔTm in [1] is 1.3 °C; in series [2] it was 10.8 °C; in series [5], -8.9 °C; in series [9], above 15 °C; in [10] it was above 15 °C; in series [11] it was above 20 °C. Besides, the ΔTm was -14 °C in series [13], 1.6 °C in series [17], above 20 °C in [18] and above 15 °C in series [20]. The Activity result in series [3], in [30] and in [16] was “Dose-dependent effect” in each case. Moreover, the outcome in [4], in [6], in series [7], in [8], in series [12] and in series [14] was inactive. In addition, the outcome in series [21], in series [22] and in series [23] was inactive. The result in series [15] and in series [19] was Active.
In the case of `Cl.Cl.N=C(N)N/N=C/c1c(-c2ccccc2)nc2n1ccc1nc(-c3ccccc3)c(/C=N/NC(=N)N)n12`, the IC50 in series [25] came out at 101 µM; in [26], 35.1 µM; in [27], 5.12 µM; in series [28] it was 16 µM. Also, the Activity entry in [31] and in series [32] was “Non-toxic” throughout.
Consider `Cn1c(Cl)c(/C=N/NC(=N)N)c2cc3c(/C=N/NC(=N)N)c(Cl)n(C)c3cc21`, for which the ΔTm was above 20 °C in [2]; 1.3 °C in series [5]; above 20 °C in series [10]; above 15 °C in series [11]; 3 °C in series [13]; above 15 °C in series [17]. Moreover, the result in [4], in series [7], in [8], in [12], in series [14] and in [22] was inactive. The outcome in series [23] was inactive. The outcome in series [33] and in series [15] was Active.

The values above are taken from ChEMBL document CHEMBL3826876, “Toward the Development of Specific G-Quadruplex Binders: Synthesis, Biophysical, and Biological Studies of New Hydrazone Derivatives” (J Med Chem, 2016).
